ChEMBL document CHEMBL1158452, “Na+ currents in cardioprotection: better to be late” (J Med Chem, 2009)
Activity calls are given as the source filed them. The rule behind the calls is not given here.

Key:
[1] = target: T1, Sodium channel protein type 5 subunit alpha (Homo sapiens, UniProt Q14524); assay: Inhibition of human Nav1.5 channel expressed in HEK293 cells assessed as blockade of veratridine-induced late inward sodium current elicited at -30 mV from holding potential -110 mV at 10 uM by patch clamp method; assay type: cell-based
In short: (§1)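 HEK293 cells expressing hNaV1.5, room temperature (19-22 °C). Pipette (mmol): NaCl 10, CsCl 110, CaCl2 1, HEPES 10, EGTA 10, Mg-ATP 5, glucose 10, pH 7.3; bath: NaCl 30, CsCl 100, MgCl2 2, CaCl2 2, HEPES 10, glucose 5, pH 7.4. Veratridine 40 μM; 350 ms pulses to -30 mV at 0.2 Hz; late INa = mean current over last 10 ms; DMSO final 0.1%.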

Heart [2] = assay: Cardioprotective activity in Langendorff-perfused guinea pig heart assessed as inhibition of global ischemia-induced diastolic contracture at 1 uM; assay type: functional; conditions: Cavia porcellus
In short: (§2)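 Female Hartley guinea pig hearts, Langendorff-perfused at constant 800 mm H2O with modified Krebs (pH 7.4, 95% O2/5% CO2), 37 °C, LV latex balloon. After 45-60 min equilibration, compound or vehicle perfused 15 min, then 50 min global normothermic ischemia and 60 min reperfusion; one concentration per heart. LVDP, end-diastolic pressure, heart rate, dP/dt, coronary flow recorded.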

[3] = target: T1, Sodium channel protein type 5 subunit alpha; assay: Inhibition of human Nav1.5 channel expressed in HEK293 cells assessed as blockade of veratridine-induced late inward sodium current elicited at -30 mV from holding potential -90 mV at 10 uM by patch clamp method; assay type: cell-based; in short: as §1
[4] = Cardioprotective activity in […] Landrace pig heart assessed decrease in myocardial infarct volume […] followed by 30 mins of reperfusion; assay type: functional, Sus scrofa; set-up: scale not given: the % may be the effect or the level left
Sus scrofa [5] = organism: Sus scrofa; assay: Cardioprotective activity against myocardial ischemia-reperfusion in Landrace pig heart assessed as prevention of post reperfusion injury after 48 hrs; assay type: functional, tissue-based
In short: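 Anaesthetised male Landrace pigs (18-25 kg); LCX occluded 60 min, reperfused 48 h. Compound i.v. bolus 10 min pre-ischemia plus infusion through occlusion and first 30 min reperfusion. Evans blue delineates area at risk, TTC (0.1%) stains viable tissue; 10 mm LV slices imaged; necrosis expressed as % of area at risk. Means ± SEM; ANOVA with Dunnett's test.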

Plasma = assay: Cardioprotective activity in […] Landrace pig assessed decrease in troponin 1 plasma level administered iv 60 mins before ischemia measured after 6 hrs of reperfusion; assay type: functional, organism-based; conditions: Sus scrofa
Sus scrofa [6] = assay: Cardioprotective activity in […] Landrace pig heart assessed as change collateral circulation administered iv 60 mins before ischemia followed by 48 hrs of reperfusion; assay type: functional, organism-based
Sus scrofa [7] = assay: Cardioprotective activity in […] Landrace pig heart assessed as change in blood flow administered iv 60 mins before ischemia followed by 48 hrs of reperfusion; assay type: functional, organism-based
Heart [8] = assay: Cardiovascular activity in Langendorff-perfused guinea pig heart assessed as change in heart rate at 1 uM; assay type: functional, Cavia porcellus; in short: as §2
Sus scrofa [9] = organism: Sus scrofa; assay: Cardioprotective activity in […] Landrace pig assessed enhancement of Na+ current; assay type: functional, organism-based
Heart [10] = assay: Cardiovascular activity in Langendorff-perfused guinea pig heart assessed as change in left ventricular developed pressure at 1 uM; assay type: functional, Cavia porcellus; in short: as §2
Heart [11] = assay: Cardiovascular activity in Langendorff-perfused guinea pig heart assessed as change in coronary vascular resistance at 1 uM; assay type: functional, Cavia porcellus; in short: as §2
[12] = Cardioprotective activity in […] Landrace pig heart assessed decrease in myocardial infarct size […]; assay type: functional, Sus scrofa; set-up: scale not given: the % may be the effect or the level left
Cardiac atrium = conditions: Rattus norvegicus, Wistar, 1 uM

T1 sequence (Q14524 whole entry): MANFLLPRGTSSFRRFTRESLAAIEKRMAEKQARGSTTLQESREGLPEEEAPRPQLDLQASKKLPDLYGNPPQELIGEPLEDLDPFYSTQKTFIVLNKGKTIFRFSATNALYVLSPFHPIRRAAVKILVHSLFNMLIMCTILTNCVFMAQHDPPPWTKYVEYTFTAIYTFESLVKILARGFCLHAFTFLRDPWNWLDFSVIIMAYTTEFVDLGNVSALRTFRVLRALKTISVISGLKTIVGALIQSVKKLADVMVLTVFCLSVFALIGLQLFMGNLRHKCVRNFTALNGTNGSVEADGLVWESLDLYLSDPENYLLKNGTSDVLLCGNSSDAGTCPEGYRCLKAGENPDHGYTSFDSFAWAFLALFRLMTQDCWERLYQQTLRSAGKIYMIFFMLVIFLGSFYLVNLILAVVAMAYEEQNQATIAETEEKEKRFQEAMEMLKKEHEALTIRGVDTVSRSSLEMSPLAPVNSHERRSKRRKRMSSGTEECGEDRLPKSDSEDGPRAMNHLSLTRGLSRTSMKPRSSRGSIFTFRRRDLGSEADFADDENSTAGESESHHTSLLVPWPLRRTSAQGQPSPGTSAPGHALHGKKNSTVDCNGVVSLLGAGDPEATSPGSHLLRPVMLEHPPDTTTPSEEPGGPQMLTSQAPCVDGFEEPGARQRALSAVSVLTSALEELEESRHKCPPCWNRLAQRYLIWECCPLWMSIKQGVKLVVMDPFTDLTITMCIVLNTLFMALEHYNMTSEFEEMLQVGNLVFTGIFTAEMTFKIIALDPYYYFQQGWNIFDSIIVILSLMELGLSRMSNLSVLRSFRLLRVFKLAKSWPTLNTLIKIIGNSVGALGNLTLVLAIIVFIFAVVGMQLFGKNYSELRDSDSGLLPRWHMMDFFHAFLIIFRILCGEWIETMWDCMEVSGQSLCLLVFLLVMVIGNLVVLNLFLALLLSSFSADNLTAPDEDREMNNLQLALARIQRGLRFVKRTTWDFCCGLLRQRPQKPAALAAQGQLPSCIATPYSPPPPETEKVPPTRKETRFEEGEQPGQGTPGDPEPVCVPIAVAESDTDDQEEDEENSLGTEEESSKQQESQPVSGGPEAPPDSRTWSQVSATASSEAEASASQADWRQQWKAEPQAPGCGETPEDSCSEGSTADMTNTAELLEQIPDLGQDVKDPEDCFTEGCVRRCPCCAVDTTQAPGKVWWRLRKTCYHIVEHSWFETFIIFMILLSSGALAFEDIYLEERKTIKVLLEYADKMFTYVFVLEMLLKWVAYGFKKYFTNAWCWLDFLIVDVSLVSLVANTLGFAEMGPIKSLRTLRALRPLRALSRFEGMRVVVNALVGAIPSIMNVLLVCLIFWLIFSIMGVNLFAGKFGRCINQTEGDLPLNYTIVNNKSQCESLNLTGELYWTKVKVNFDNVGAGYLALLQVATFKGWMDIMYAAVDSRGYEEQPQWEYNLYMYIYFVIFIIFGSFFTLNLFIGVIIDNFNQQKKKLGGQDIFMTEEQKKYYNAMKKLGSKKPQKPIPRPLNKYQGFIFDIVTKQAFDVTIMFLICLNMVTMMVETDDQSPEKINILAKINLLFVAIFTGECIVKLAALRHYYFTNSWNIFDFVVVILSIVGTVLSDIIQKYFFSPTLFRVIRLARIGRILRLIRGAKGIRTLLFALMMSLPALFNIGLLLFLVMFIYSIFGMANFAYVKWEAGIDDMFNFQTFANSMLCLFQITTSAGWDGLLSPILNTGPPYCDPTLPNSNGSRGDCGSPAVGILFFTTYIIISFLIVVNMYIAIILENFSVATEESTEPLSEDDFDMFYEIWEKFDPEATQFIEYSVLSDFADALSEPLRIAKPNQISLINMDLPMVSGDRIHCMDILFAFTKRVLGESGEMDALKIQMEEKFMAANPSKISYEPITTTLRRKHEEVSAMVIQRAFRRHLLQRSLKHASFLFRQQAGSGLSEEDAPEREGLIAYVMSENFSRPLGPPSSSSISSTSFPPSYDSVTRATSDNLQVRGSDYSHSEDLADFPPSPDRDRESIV

| Structure (SMILES) | inhibition at 10 µM [1] | inhibition at 1 µM (Heart [2]) | inhibition at 10 µM [3] | further results |
| --- | --- | --- | --- | --- |
| C[C@@H](CN[C@@H]1COc2ccccc2SC1)CSc1cccc(F)c1N | 11% | 33% | 19% |  |
| Cc1ccccc1SC[C@@H](C)CN[C@@H]1COc2ccccc2SC1 | 11% |  | 14% |  |
| C[C@@H](CN[C@@H]1COc2ccccc2SC1)CSc1cccc2ccoc12 | 73% | 68% | 82% |  |
| C[C@@H](CN[C@@H]1COc2ccccc2SC1)CSc1cccc2c1OCC2 | 47% | 72% | 56% |  |
| COc1cccc(SC[C@@H](C)CN[C@@H]2COc3ccccc3SC2)c1N | 13% | 21% | 18% |  |
| Cc1cccc(SC[C@@H](C)CN[C@@H]2COc3ccccc3SC2)c1CO | 45% | 31% | 58% |  |
| COc1ccccc1SC[C@@H](C)CN[C@@H]1COc2ccccc2SC1 |  | 65% |  |  |
| C[C@@H](CN[C@@H]1COc2ccccc2SC1)CSc1cccc(F)c1O | 38% | 54% | 40% |  |
| C[C@@H](CN[C@@H]1COc2ccccc2SC1)CSc1cccc2cn[nH]c12 | 34% | 73% | 44% |  |
| C[C@@H](CN[C@@H]1COc2ccccc2SC1)CSc1cccc(C(N)=O)c1O | 59% | 43% | 65% |  |
| CC(C)c1ccc(C(=O)N=C(N)N)cc1S(C)(=O)=O [CARIPORIDE] |  | 6% |  | Activity [4]: 6.8%; Activity (Sus scrofa [5]): Active; Activity (Plasma): Active |
| Cc1cccc(SC[C@@H](C)CN[C@@H]2COc3ccccc3SC2)c1O | 73% | 70% | 87% | Activity (Sus scrofa [6]): inactive; Activity (Sus scrofa [7]): inactive; Activity (Sus scrofa [5]): Active; Activity (Heart [8]): 0.1 bpm; Activity (Sus scrofa [9]): inactive; Activity (Heart [10]): -5.9 mmHg; Activity (Heart [11]): -1.6 dyn.s.cm'-5.10'4; Activity (Plasma): Active; Activity [12]: 3.5% |
| CC(C)c1cccc(SC[C@@H](C)CN[C@@H]2COc3ccccc3SC2)c1O | 38% |  | 46% |  |
| COc1cccc(SC[C@@H](C)CN[C@@H]2COc3ccccc3SC2)c1O | 35% | 46% | 46% |  |
| NC1=N[C@H](O)[C@H]2[C@H]3O[C@]4(O)O[C@@H]([C@@H](O)[C@@]2(N1)[C@@H]4O)[C@]3(O)CO |  |  |  | inhibition (Cardiac atrium): 64% |
| C[C@@H](CN[C@@H]1COc2ccccc2SC1)CSc1cccc2cc[nH]c12 | 8% |  | 8% |  |
| COc1c(C)cccc1SC[C@@H](C)CN[C@@H]1COc2ccccc2SC1 | 28% |  | 32% |  |
| CCc1cccc(SC[C@@H](C)CN[C@@H]2COc3ccccc3SC2)c1O | 56% | 13% | 56% |  |
| C[C@@H](CN[C@@H]1COc2ccccc2SC1)CSc1cccc2c1OCO2 | 32% | 22% | 54% |  |
| C[C@@H](CN[C@@H]1COc2ccccc2SC1)CSc1cccc(N)c1O | 11% |  | 19% |  |
| C[C@@H](CN[C@@H]1COc2ccccc2SC1)CSc1cccc2ncoc12 | 16% | 84% | 26% |  |
| CCOc1ccccc1SC[C@@H](C)CN[C@@H]1COc2ccccc2SC1 | 41% |  | 54% |  |
| Cc1cccc(SC[C@@H](C)CN[C@@H]2COc3ccccc3SC2)c1N | 26% | 35% | 26% |  |
